The target of experiment [1] is T1, Growth hormone secretagogue receptor type 1 (Homo sapiens, UniProt Q92847). Briefly: In vitro effective concentration against human growth hormone secretagogues. The class given is functional. An outline of the steps: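 Cell-based FLIPR functional assay in H4 glioma cells in which expression of the endogenous human GHS receptor is enhanced by RAGE-activation. Agonism is read as intracellular calcium mobilization with a calcium-sensitive fluorescent probe, and EC50 is derived from the response.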

For experiment [2], the target named is T1, Growth hormone secretagogue receptor type 1. Briefly: Maximum intrinsic activity against human growth hormone secretagogues at a concentration of 10 uM. It counts as functional.
For experiment [3], the species on record is Rattus norvegicus. Briefly: Number of rats with greater than 100% growth hormone increase over the control group, there are five rats in both control and compound treated groups. It counts as functional. An outline of the steps: (§1)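 Anesthetized rats (treatment stabilizes baseline plasma GH near 60 ng/mL) were given drug or vehicle (10% ethanol, 0.09% saline V/V) IV at 10 mL/kg, five rats per group. Blood was drawn from the abdominal aorta 15 min later for plasma GH. The result is expressed as % increase over the vehicle group, or as rats exceeding a 100% increase.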

For experiment [4], the target named is T1, Growth hormone secretagogue receptor type 1. Briefly: In vivo effective concentration against human growth hormone secretagogues. It counts as functional, organism-based, Rattus norvegicus.
Experiment [5] has as its system Rattus norvegicus. The experiment in a line: Percent of plasma growth hormone increase at an IV dose of 5.23 lmol/kg. It counts as functional. The method, boiled down: as §1
Experiment [6] addresses T1, Growth hormone secretagogue receptor type 1. Briefly: In vitro effective concentration against human growth hormone secretagogues.
The species named for experiment [7] is Rattus norvegicus. The experiment in a line: Number of rats with greater than 100% GH increase over the controlgroup, there are five rats in both control and compound treated groups. It counts as functional. An outline of the steps: as §1

Where only a bound is given, the exact number is not on record here.

T1 sequence (Q92847 whole entry): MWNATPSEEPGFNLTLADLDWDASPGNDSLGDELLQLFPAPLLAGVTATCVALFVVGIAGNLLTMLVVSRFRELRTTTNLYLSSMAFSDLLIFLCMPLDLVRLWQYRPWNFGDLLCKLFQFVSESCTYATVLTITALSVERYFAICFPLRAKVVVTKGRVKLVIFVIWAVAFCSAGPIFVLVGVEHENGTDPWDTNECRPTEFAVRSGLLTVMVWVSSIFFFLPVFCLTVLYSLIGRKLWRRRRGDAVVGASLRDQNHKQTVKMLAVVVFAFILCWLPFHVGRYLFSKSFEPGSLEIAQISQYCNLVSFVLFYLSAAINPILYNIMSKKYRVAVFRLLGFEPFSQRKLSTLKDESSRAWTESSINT

`CC(C)N(CCNC(=O)C1c2ccc(OCc3ccccc3)cc2CCN1C(=O)C(O)c1ccccc1)C(C)C` (configuration not stated) showed an EC50 in experiment [1] of 39 nM. This lies in the double-digit nanomolar range.

In the case of `CC(C)N(CCNC(=O)C1c2ccc(OCc3ccccc3)cc2CCN1C(=O)C(C)(C)C)C(C)C` (configuration not stated), in experiment [2], the Activity is 50%.

In experiment [1], `CC(C)N(CCNC(=O)C1c2ccc(OCc3ccccc3)cc2CCN1S(=O)(=O)c1ccccc1)C(C)C` (configuration not stated) registered an EC50 of 21 nM.

Turning to `CC(C)N(CCNC(=O)C1c2ccc(OCc3ccccc3)cc2CCN1C(=O)CCCc1ccccc1)C(C)C` (configuration not stated), the EC50 in experiment [1] was determined as 13.1 nM.

For `CC(C)N(CCNC(=O)C1c2ccc(OCc3ccccc3)cc2CCN1S(C)(=O)=O)C(C)C` (configuration not stated), the Activity in experiment [2] was found to be 47%.

`CC(C)N(CCNC(=O)C1c2ccc(OCc3ccccc3)cc2CCN1C(=O)N(C)C)C(C)C` (configuration not stated) had an EC50 in experiment [1] of 190 nM.

In experiment [1], `CC(=O)Nc1cccc(Oc2ccc3c(c2)CCN(C(=O)OC(C)(C)C)C3C(=O)NCCN(C(C)C)C(C)C)c1` (configuration not stated) had an EC50 of 12 nM.

Compound `CC(C)N(CCNC(=O)C1c2ccc(Oc3ccccc3)cc2CCN1C(=O)OC(C)(C)C)C(C)C` (single isomer, unassigned; form 2) returned a Responder in the experiment listed under Rattus norvegicus [3] of 5 rats. For the same compound, the EC50 in experiment [1] and in experiment [4] was 0.46 nM in each case. In the experiment with Rattus norvegicus [5], this compound yielded an Increase of 1283%.

Compound `CC(C)N(CCNC(=O)C1c2ccc(Oc3cccc(C(F)(F)F)c3)cc2CCN1C(=O)OC(C)(C)C)C(C)C` (configuration not stated) had an EC50 in experiment [1] of 1.5 nM.

In experiment [1], `CC(C)NCCNC(=O)C1c2ccc(OCc3ccccc3)cc2CCN1C(=O)OC(C)(C)C` (configuration not stated) registered an EC50 of 219 nM.

For `COc1ccc(CC(=O)N2CCc3cc(OCc4ccccc4)ccc3C2C(=O)NCCN(C(C)C)C(C)C)cc1` (configuration not stated), in experiment [1], the EC50 was determined as 45 nM.

`CC(C)N(CCNC(=O)C1c2ccc(OCc3ccccc3)cc2CCN1C(=O)Oc1ccccc1)C(C)C` (configuration not stated) registered an Activity in experiment [2] of less than 5%.

In experiment [1], `CC(C)N(CCNC(=O)C1c2ccc(Oc3cccc([N+](=O)[O-])c3)cc2CCN1C(=O)OC(C)(C)C)C(C)C` (configuration not stated) showed an EC50 of 0.66 nM.

`CC(C)N(CCNC(=O)C1c2ccc(OCc3ccccc3)cc2CCN1C(=O)OC1CCCCC1)C(C)C` (configuration not stated) came in with an EC50 in experiment [1] of 4.9 nM.

On to `COc1ccc(Oc2ccc3c(c2)CCN(C(=O)OC(C)(C)C)C3C(=O)NCCN(C(C)C)C(C)C)cc1` (configuration not stated), for which the EC50 in experiment [6] and in experiment [1] was 0.49 nM throughout. The compound also had a Responder in the experiment listed under Rattus norvegicus [7] of 4 rats. Also, the Increase in the experiment with Rattus norvegicus [5] turned out to be 172%.

Compound `CC(C)N(C)CCNC(=O)C1c2ccc(OCc3ccccc3)cc2CCN1C(=O)OC(C)(C)C` (configuration not stated) had an EC50 in experiment [1] of 41 nM.

`CC(C)N(CCNC(=O)C1c2ccc(Oc3ccc(C(F)(F)F)cc3)cc2CCN1C(=O)OC(C)(C)C)C(C)C` (configuration not stated) registered an EC50 in experiment [1] of 2.3 nM. Against the preceding compound, the EC50 is about 18-fold lower.

For `CC(C)N(CCNC(=O)C1c2ccc(OCc3ccccc3)cc2CCN1C(=O)OCc1ccccc1)C(C)C` (configuration not stated), in experiment [1], the EC50 was 27 nM.

Consider `CC(=O)C(C(=O)N1CCc2cc(OCc3ccccc3)ccc2C1C(=O)NCCN(C(C)C)C(C)C)c1ccccc1` (configuration not stated), for which it took 9.2 nM to reach a half-maximal effect in experiment [1] (EC50).

Compound `CC(=O)NC(C(=O)N1CCc2cc(OCc3ccccc3)ccc2C1C(=O)NCCN(C(C)C)C(C)C)c1ccccc1` (configuration not stated) had an EC50 in experiment [1] of 19.7 nM.

In turn, `CC(C)N(CCNC(=O)C1c2ccc(OCc3ccccc3)cc2CCN1C(=O)Nc1ccccc1)C(C)C` (configuration not stated) returned an Activity in experiment [2] of 43%.

Regarding `CSc1ccc(Oc2ccc3c(c2)CCN(C(=O)OC(C)(C)C)C3C(=O)NCCN(C(C)C)C(C)C)cc1` (configuration not stated), the concentration for a half-maximal effect (EC50) in experiment [1] is 2.4 nM.

`CCCOC(=O)N1CCc2cc(OCc3ccccc3)ccc2C1C(=O)NCCN(C(C)C)C(C)C` (configuration not stated) had a concentration giving a half-maximal response (EC50) in experiment [1] of 3.4 nM. The EC50 values of the last two compounds are within 1.5-fold of each other.

Take `CC(C)N(CCNC(=O)C1c2ccc(OCc3ccccc3)cc2CCN1C(=O)CCc1ccccc1)C(C)C` (configuration not stated): in experiment [1], the EC50 stood at 26.7 nM.

Turning to `COc1cccc(Oc2ccc3c(c2)CCN(C(=O)OC(C)(C)C)C3C(=O)NCCN(C(C)C)C(C)C)c1` (configuration not stated), the EC50 in experiment [1] was determined as 0.46 nM.

As to `CC(C)N(CCNC(=O)C1c2ccc(OCc3ccccc3)cc2CCN1C(=O)C(CO)c1ccccc1)C(C)C` (configuration not stated), the midpoint of the response in experiment [1], the EC50, lay at 5.6 nM.

`CC(C)N(CCNC(=O)C1c2ccc(OCc3ccccc3)cc2CCN1C(=O)OC(C)(C)C(=O)N(C)C)C(C)C` (configuration not stated): in experiment [1], the EC50 came out at 0.85 nM. Compared with the last compound, the EC50 is about 6.6-fold lower.

On to `CCCCS(=O)(=O)N1CCc2cc(OCc3ccccc3)ccc2C1C(=O)NCCN(C(C)C)C(C)C` (configuration not stated), for which the Activity in experiment [2] amounted to 50%.

In experiment [1], `CC(=O)c1ccccc1C(=O)N1CCc2cc(OCc3ccccc3)ccc2C1C(=O)NCCN(C(C)C)C(C)C` (configuration not stated) came in with an EC50 of 7.3 nM.

Consider `CC(C)N(CCNC(=O)C1c2ccc(Oc3ccc(C=O)cc3)cc2CCN1C(=O)OC(C)(C)C)C(C)C` (configuration not stated), for which, in experiment [1], the EC50 is 1.4 nM.

`COc1ccccc1CC(=O)N1CCc2cc(OCc3ccccc3)ccc2C1C(=O)NCCN(C(C)C)C(C)C` (configuration not stated) returned an EC50 in experiment [1] of 2.1 nM.

With `CC(C)N(CCNC(=O)C1c2ccc(Oc3ccccc3)cc2CCN1C(=O)OC(C)(C)C)C(C)C` (stereo in doubt; 12a), a half-maximal effect in experiment [1] (EC50) was put at 0.49 nM.

`CC(C)N(CCNC(=O)C1c2ccc(OCc3ccccc3)cc2CCN1C(=O)NC(C)(C)C)C(C)C` (configuration not stated) registered a 50% effective concentration (EC50) in experiment [1] of 14.4 nM.

Turning to `CC(C)N(CCNC(=O)C1c2ccc(OCc3ccccc3)cc2CCN1S(=O)(=O)Cc1ccccc1)C(C)C` (configuration not stated), it took 7.3 nM to reach a half-maximal effect in experiment [1] (EC50). Against the preceding compound, the EC50 is about 2-fold lower.

Turning to `CC(C(=O)N1CCc2cc(OCc3ccccc3)ccc2C1C(=O)NCCN(C(C)C)C(C)C)c1ccccc1` (configuration not stated), the EC50 in experiment [1] stood at 3.4 nM.

For the compound `CC(C)N(CCNC(=O)C1c2ccc(OCc3ccccc3)cc2CCN1C(=O)c1ccccc1)C(C)C` (configuration not stated), a half-maximal response in experiment [1] (EC50) required 7.6 nM.

In experiment [1], `CC(C)N(CCNC(=O)C1c2ccc(OCc3ccccc3)cc2CCN1C(=O)CC(C)(C)C)C(C)C` (configuration not stated) displayed an EC50 of 20.9 nM.

For the compound `CCOc1ccccc1C(=O)N1CCc2cc(OCc3ccccc3)ccc2C1C(=O)NCCN(C(C)C)C(C)C` (configuration not stated), the Activity in experiment [2] was found to be 30%.

In experiment [1], `CCN(CC)CCNC(=O)C1c2ccc(OCc3ccccc3)cc2CCN1C(=O)OC(C)(C)C` (configuration not stated) yielded an EC50 of 19.6 nM.

Take `CC(C)N(CCNC(=O)C1c2ccc(OCc3ccccc3)cc2CCN1C(=O)Cc1ccccc1)C(C)C` (configuration not stated): the EC50 in experiment [1] stood at 9 nM.

The compound `CC(C)N(CCNC(=O)C1c2ccc(OCc3ccccc3)cc2CCN1C(=O)Cc1ccccc1F)C(C)C` (configuration not stated) returned an EC50 in experiment [1] of 43 nM. Compared with the last compound, the EC50 is about 4.8-fold higher.

Regarding `CC(C)N(CCNC(=O)C1c2ccc(OCc3ccccc3)cc2CCN1S(=O)(=O)N(C)C)C(C)C` (configuration not stated), the EC50 in experiment [1] turned out to be 21 nM.

`COC(=O)C(C)(C)OC(=O)N1CCc2cc(OCc3ccccc3)ccc2C1C(=O)NCCN(C(C)C)C(C)C` (configuration not stated): the concentration giving a half-maximal response (EC50) in experiment [6] and in experiment [1] was 1.5 nM in each case. The Responder in the experiment listed under Rattus norvegicus [7] stood at 5 rats. The same compound returned an Increase with Rattus norvegicus [5] of 746%.

Take `CC(C)N(CCNC(=O)C1c2ccc(OCc3ccccc3)cc2CCN1C(=O)OC(C)(C)C#N)C(C)C` (configuration not stated): in experiment [1], the EC50 came out at 9.8 nM.

`CC(C)N(CCNC(=O)C1c2ccc(OCc3ccccc3)cc2CCN1C(=O)c1ccccc1F)C(C)C` (configuration not stated) displayed an EC50 in experiment [1] of 17.8 nM.

Consider `CC(=O)N1CCc2cc(OCc3ccccc3)ccc2C1C(=O)NCCN(C(C)C)C(C)C` (configuration not stated), for which the EC50 in experiment [1] stood at 257 nM.

`CC(=O)C(C)(C)OC(=O)N1CCc2cc(OCc3ccccc3)ccc2C1C(=O)NCCN(C(C)C)C(C)C` (configuration not stated): the EC50 in experiment [6] and in experiment [1] was 2 nM throughout. The Responder in the experiment filed under Rattus norvegicus [7] was determined as 5 rats. The compound further yielded an Increases in the experiment on Rattus norvegicus [5] of 666%.

`CC(C)(N)CNC(=O)C1c2ccc(OCc3ccccc3)cc2CCN1C(=O)OC(C)(C)C` (configuration not stated) gave an Activity in experiment [2] of 47%.

Regarding `CC(C)N(CCNC(=O)C1c2ccc(Oc3ccc(Cl)cc3)cc2CCN1C(=O)OC(C)(C)C)C(C)C` (configuration not stated), the response in experiment [1] was half-maximal at 0.73 nM (EC50).

`CC(C)N(CCNC(=O)C1c2ccc(Oc3ccccc3)cc2CCN1C(=O)OC(C)(C)C)C(C)C` (single isomer, unassigned; form 1) had a half-maximal effective concentration (EC50) in experiment [1] of 7.6 nM.

As for `CC(C)N(CCNC(=O)C1c2ccc(OCc3ccccc3)cc2CCN1C(=O)OC(C)(C)C)C(C)C` (configuration not stated), the midpoint of the response in experiment [1], the EC50, lay at 11.7 nM.

In experiment [1], `COc1cccc(CC(=O)N2CCc3cc(OCc4ccccc4)ccc3C2C(=O)NCCN(C(C)C)C(C)C)c1` (configuration not stated) yielded an EC50 of 6.4 nM. Compared with the last compound, the EC50 is about 1.8-fold lower.

In the case of `CN(C)CCNC(=O)C1c2ccc(OCc3ccccc3)cc2CCN1C(=O)OC(C)(C)C` (configuration not stated), the Activity in experiment [2] turned out to be 46%.

Consider `CC(C)(CN)CNC(=O)C1c2ccc(OCc3ccccc3)cc2CCN1C(=O)OC(C)(C)C` (configuration not stated), for which, in experiment [1], the EC50 stood at 257 nM.

`CC(C)N(CCNC(=O)C1c2ccc(Oc3cccc(F)c3)cc2CCN1C(=O)OC(C)(C)C)C(C)C` (configuration not stated) returned an EC50 in experiment [1] of 4.3 nM.

By EC50 is commonly meant the concentration giving half of the maximal effect.

The values are drawn from ChEMBL document CHEMBL1142646, “Tetrahydroisoquinoline 1-carboxamides as growth hormone secretagogues” (Bioorg Med Chem Lett, 2005).
